Columns and labels:
[1] = target: P2Y purinoceptor 12 (Homo sapiens, UniProt Q9H244); assay: Displacement of [33P]2-MeS-ADP from human recombinant P2Y12 receptor expressed in CHO cell membranes by scintillation counting method
[2] = tested on: Platelet; assay: Inhibition of ADP-stimulated platelet aggregation in human platelet rich plasma by 96-well format based turbidimetric method; assay type: functional
Summary of the method: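 Citrated (ACD-A) donor blood was spun at 150g for 15 min at room temperature to give PRP. PRP was adjusted with PPP to 3 × 10^8 platelets/mL. Compound, diluted in NaCl, was preincubated with hPRP for 5 min before ADP was added.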

[3] = tested on: Platelet; assay: Inhibition of ADP-stimulated platelet aggregation in human platelet rich plasma by light transmission aggregometry based Born method; assay type: functional, cell-based

Sequence of P2Y purinoceptor 12 (Q9H244 whole entry): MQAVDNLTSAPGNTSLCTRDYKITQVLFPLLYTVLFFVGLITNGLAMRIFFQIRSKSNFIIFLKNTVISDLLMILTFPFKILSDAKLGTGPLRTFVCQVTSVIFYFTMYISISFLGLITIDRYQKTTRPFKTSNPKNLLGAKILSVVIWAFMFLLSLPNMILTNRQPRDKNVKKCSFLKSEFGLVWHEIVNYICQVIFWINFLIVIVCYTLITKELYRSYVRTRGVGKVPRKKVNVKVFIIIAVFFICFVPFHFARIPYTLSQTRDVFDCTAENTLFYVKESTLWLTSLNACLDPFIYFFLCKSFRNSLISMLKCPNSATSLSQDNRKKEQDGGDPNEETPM

| Ki [1] | IC50 [2] | IC50 [3] | SMILES |
| --- | --- | --- | --- |
| 180 nM | 3770 nM | – | CCOC(=O)N1CCN(C(=O)[C@H](CCN)NC(=O)c2cc(OCC(=O)N3CCC[C@H]3C(=O)NC3CCC3)n(-c3ccccc3)n2)CC1 |
| 42 nM | 675 nM | – | CCOC(=O)N1CCN(C(=O)[C@H](CCNC(C)=O)NC(=O)c2cc(OCC(=O)N3CCC[C@H]3C(=O)NC3CCC3)n(-c3ccccc3)n2)CC1 |
| 23 nM | 210 nM | 120 nM | CCOC(=O)N1CCN(C(=O)[C@H](CCO)NC(=O)c2cc(OCC(=O)N3CCC[C@H]3C(=O)NC3CCC3)n(-c3ccccc3)n2)CC1 |
| 202 nM | 2400 nM | – | CCOC(=O)N1CCN(C(=O)[C@H](CCCCO)NC(=O)c2cc(OCC(=O)N3CCC[C@H]3C(=O)NC3CCC3)n(-c3ccccc3)n2)CC1 |
| 172 nM | 3610 nM | – | CCC[C@H](NC(=O)c1cc(OCC(=O)N2CCC[C@H]2C(=O)NC2CCC2)n(-c2ccccc2)n1)C(=O)N1CCN(C(=O)OCC)CC1 |
| 3.1 nM | 21 nM | 30 nM | CCCOC(=O)N1CCN(C(=O)[C@H](CCC(=O)O)NC(=O)c2cc(OCC(=O)N3CCC[C@H]3C(=O)NC3CCC3)n(-c3ccccc3)n2)CC1 |
| 0.8 nM | 19 nM | 13 nM | CCCCOC(=O)N1CCN(C(=O)[C@H](CCC(=O)O)NC(=O)c2cc(OCC(=O)N3CCC[C@H]3C(=O)NC3CCC3)n(-c3ccccc3)n2)CC1 |
| 7.7 nM | 72 nM | – | CCOC(=O)N1CCN(C(=O)[C@H](CCC(=O)O)NC(=O)c2cc(OCC(=O)N3CCC[C@H]3C(=O)NC3CCC3)n(-c3ccccc3)n2)[C@H](C)C1 |
| 54 nM | 430 nM | – | CCOC(=O)N1CCN(C(=O)[C@H](CCC(=O)O)NC(=O)c2cc(OCC(=O)N3CCC[C@H]3C(=O)NC3CCC3)n(-c3ccccc3)n2)[C@@H](C)C1 |
| 80 nM | 1510 nM | – | CCOC(=O)N1CCN(C(=O)[C@H](CCC(=O)O)NC(=O)c2cc(OCC(=O)N3CCC[C@H]3C(=O)NC3CCC3)n(-c3ccccc3)n2)C[C@@H]1C |
| 51 nM | 335 nM | – | CCOC(=O)N1CCN(C(=O)[C@H](CCC(=O)O)NC(=O)c2cc(OCC(=O)N3CCC[C@H]3C(=O)NC3CCC3)n(-c3ccccc3)n2)C[C@H]1C |
| 42 nM | 76 nM | – | CCOC(=O)N1CCN(C(=O)[C@H](CCC(=O)O)NC(=O)c2cc(OCC(=O)N3CC[C@H]3C(=O)NC3CCC3)n(-c3ccccc3)n2)CC1 |
| 238 nM | 3130 nM | – | CCOC(=O)N1CCN(C(=O)[C@H](CCC(=O)O)NC(=O)c2cc(OCC(=O)N3CCC(C(=O)NC4CCC4)C3)n(-c3ccccc3)n2)CC1 (some centres not stated) |
| 613 nM | 2940 nM | – | CCOC(=O)N1CCN(C(=O)[C@H](CCC(=O)O)NC(=O)c2cc(OCC(=O)N3CC(C(=O)NC4CCC4)C3)n(-c3ccccc3)n2)CC1 |
| 283 nM | 3100 nM | – | CCOC(=O)N1CCN(C(=O)[C@H](CCC(=O)O)NC(=O)c2cc(OCC(=O)N3CCC[C@H]3C(N)=O)n(-c3ccccc3)n2)CC1 |
| 536 nM | 1460 nM | – | CCOC(=O)N1CCN(C(=O)[C@H](CCC(=O)O)NC(=O)c2cc(OCC(=O)N3CCC[C@H]3C(=O)NC)n(-c3ccccc3)n2)CC1 |
| 303 nM | 475 nM | – | CCNC(=O)[C@@H]1CCCN1C(=O)COc1cc(C(=O)N[C@@H](CCC(=O)O)C(=O)N2CCN(C(=O)OCC)CC2)nn1-c1ccccc1 |
| 105 nM | 13 nM | – | CCOC(=O)N1CCN(C(=O)[C@H](CCC(=O)O)NC(=O)c2cc(OCC(=O)N3CCC[C@H]3C(=O)NC3CC3)n(-c3ccccc3)n2)CC1 |
| 958 nM | – | – | CCOC(=O)N1CCN(C(=O)[C@H](CCC(=O)O)NC(=O)c2cc(OCC(=O)N3CCC[C@@H]3C(=O)NC3CC3)n(-c3ccccc3)n2)CC1 |
| 27 nM | 220 nM | – | CCOC(=O)N1CCN(C(=O)[C@H](CCC(=O)O)NC(=O)c2cc(OCC(=O)N3CCC[C@H]3C(=O)N(C)C3CCC3)n(-c3ccccc3)n2)CC1 |

Continued, compound first:

| SMILES | Ki [1] | IC50 [2] | IC50 [3] |
| --- | --- | --- | --- |
| CCOC(=O)N1CCN(C(=O)[C@H](CCNS(C)(=O)=O)NC(=O)c2cc(OCC(=O)N3CCC[C@H]3C(=O)NC3CCC3)n(-c3ccccc3)n2)CC1 | 23 nM | – | – |
| CCOC(=O)N1CCN(C(=O)[C@H](CCc2nnn[nH]2)NC(=O)c2cc(OCC(=O)N3CCC[C@H]3C(=O)NC3CCC3)n(-c3ccccc3)n2)CC1 | 5 nM | 40 nM | 69 nM |
| CCCCOC(=O)N1CCN(C(=O)[C@H](CCc2nnn[nH]2)NC(=O)c2cc(OCC(=O)N3CCC[C@H]3C(=O)NC3CCC3)n(-c3ccccc3)n2)CC1 | – | 50 nM | 79 nM |
| CCCCOC(=O)N1CCN(C(=O)[C@H](CCCO)NC(=O)c2cc(OCC(=O)N3CCC[C@H]3C(=O)NC3CCC3)n(-c3ccccc3)n2)CC1 | 6.5 nM | 92 nM | 70 nM |
| CCOC(=O)N1CCN(C(=O)[C@H](CC(C)C)NC(=O)c2cc(OCC(=O)N3CCC[C@H]3C(=O)NC3CCC3)n(-c3ccccc3)n2)CC1 | 207 nM | > 5000 nM | – |
| CCOC(=O)N1CCN(C(=O)[C@@H](NC(=O)c2cc(OCC(=O)N3CCC[C@H]3C(=O)NC3CCC3)n(-c3ccccc3)n2)C(C)C)CC1 | 183 nM | 1900 nM | – |
| CCOC(=O)N1CCN(C(=O)[C@H](C)NC(=O)c2cc(OCC(=O)N3CCC[C@H]3C(=O)NC3CCC3)n(-c3ccccc3)n2)CC1 | 111 nM | 2210 nM | – |
| CCCCOC(=O)NC1CCN(C(=O)[C@H](CCC(=O)O)NC(=O)c2cc(OCC(=O)N3CCC[C@H]3C(=O)NC3CCC3)n(-c3ccccc3)n2)C1 (some centres not stated) | 82 nM | 1880 nM | – |
| CCCCOC(=O)N1CCC(NC(=O)[C@H](CCC(=O)O)NC(=O)c2cc(OCC(=O)N3CCC[C@H]3C(=O)NC3CCC3)n(-c3ccccc3)n2)C1 (some centres not stated) | 193 nM | > 5000 nM | – |
| COc1cccc(N2CCN(C(=O)[C@H](CCC(=O)O)NC(=O)c3cc(OCC(=O)N4CCC[C@H]4C(=O)NC4CCC4)n(-c4ccccc4)n3)CC2)c1 | 30 nM | 790 nM | – |
| O=C(O)CC[C@H](NC(=O)c1cc(OCC(=O)N2CCC[C@H]2C(=O)NC2CCC2)n(-c2ccccc2)n1)C(=O)N1CCC(C(=O)c2ccccc2)CC1 | 40 nM | 1330 nM | – |
| O=C(O)CC[C@H](NC(=O)c1cc(OCC(=O)N2CCC[C@H]2C(=O)NC2CCC2)n(-c2ccccc2)n1)C(=O)N1CCN(C(=O)c2ccccc2)CC1 | 130 nM | 1230 nM | – |
| O=C(O)CC[C@H](NC(=O)c1cc(OCC(=O)N2CCC[C@H]2C(=O)NC2CCC2)n(-c2ccccc2)n1)C(=O)N1CCN(C(=O)OCc2ccccc2)CC1 | 5.7 nM | 124 nM | – |
| O=C(O)CC[C@H](NC(=O)c1cc(OCC(=O)N2CCC[C@H]2C(=O)NC2CCC2)n(-c2ccccc2)n1)C(=O)N1CCN(C(=O)Oc2ccccc2)CC1 | 71 nM | 1080 nM | – |
| O=C(O)CC[C@H](NC(=O)c1cc(OCC(=O)N2CCC[C@H]2C(=O)NC2CCC2)n(-c2ccccc2)n1)C(=O)N1CCN(C(=O)OC2CCC2)CC1 | 5 nM | 14 nM | – |
| CCOC(=O)N1CCN(C(=O)[C@H](CNS(C)(=O)=O)NC(=O)c2cc(OCC(=O)N3CCC[C@H]3C(=O)NC3CCC3)n(-c3ccccc3)n2)CC1 | 48 nM | 1200 nM | – |

| SMILES | Ki [1] | IC50 [2] | IC50 [3] |
| --- | --- | --- | --- |
| CCOC(=O)N1CCN(C(=O)[C@H](CCC(=O)O)NC(=O)c2cc(OCC(=O)N3CCC[C@H]3C(=O)N3CCCC3)n(-c3ccccc3)n2)CC1 | 219 nM | 600 nM | – |
| CCOC(=O)N1CCN(C(=O)[C@H](CCC(=O)O)NC(=O)c2cc(OCC(=O)N3CCC[C@H]3C(=O)N3CCCCC3)n(-c3ccccc3)n2)CC1 | 56 nM | 70 nM | 73 nM |
| CCOC(=O)N1CCN(C(=O)[C@H](CCC(=O)O)NC(=O)c2cc(OCC(=O)N3CCC[C@H]3c3nc(C)c[nH]3)n(-c3ccccc3)n2)CC1 | 56 nM | 380 nM | – |
| CCOC(=O)N1CCN(C(=O)[C@H](CCC(=O)O)NC(=O)c2cc(OCC(=O)N3CCC[C@H]3c3ccccc3)n(-c3ccccc3)n2)CC1 | 33 nM | – | – |
| CCOC(=O)N1CCC(NC(=O)[C@H](CCC(=O)O)NC(=O)c2cc(OCC(=O)N3CCC[C@H]3C(=O)NC3CCC3)n(-c3ccccc3)n2)CC1 | > 5000 nM | > 5000 nM | – |
| CCCCOC(=O)NC1CCN(C(=O)[C@H](CCC(=O)O)NC(=O)c2cc(OCC(=O)N3CCC[C@H]3C(=O)NC3CCC3)n(-c3ccccc3)n2)CC1 | 22 nM | 55 nM | 120 nM |
| CCOC(=O)N1CCN(C(=O)[C@H](CCC(=O)O)NC(=O)c2cc(OCC(=O)N3CCCC3=O)n(-c3ccccc3)n2)CC1 | 173 nM | 900 nM | – |
| CCOC(=O)N1CCN(C(=O)[C@H](CCC(=O)O)NC(=O)c2cc(OCC(=O)N3CCC[C@H]3C(=O)NC(C)C)n(-c3ccccc3)n2)CC1 | 56 nM | – | – |
| CCOC(=O)N1CCN(C(=O)[C@H](CCC(=O)O)NC(=O)c2cc(OC(C)(C)C(=O)OCC)c3ccc(C)cc3n2)CC1 | 86 nM | 2600 nM | – |
| CCOC(=O)N1CCN(C(=O)[C@H](CCC(=O)O)NC(=O)c2cc(OCC(=O)C3CCC3)n(-c3ccccc3)n2)CC1 | 574 nM | 7410 nM | – |
| CCOC(=O)N1CCN(C(=O)[C@H](CCC(=O)O)NC(=O)c2cc(OCC(N)=O)n(-c3ccccc3)n2)CC1 | 2720 nM | 9050 nM | – |
| CCOC(=O)N1CCN(C(=O)[C@H](CCC(=O)O)NC(=O)c2cc(OCC(=O)N(CC)CC)n(-c3ccccc3)n2)CC1 | > 5000 nM | > 10000 nM | – |
| CCOC(=O)N1CCN(C(=O)[C@H](CCC(=O)O)NC(=O)c2cc(OCC(=O)N3CC[C@@H](O)C3)n(-c3ccccc3)n2)CC1 | 459 nM | 1370 nM | – |
| CCOC(=O)N1CCN(C(=O)[C@H](CCC(=O)O)NC(=O)c2cc(=O)n(-c3ccccc3)[nH]2)CC1 | > 5000 nM | > 10000 nM | – |
| CNc1cc2[nH]c(=O)n(-c3ccc(NC(=O)NS(=O)(=O)c4ccc(Cl)s4)cc3)c(=O)c2cc1F [ELINOGREL] | 23 nM | 2810 nM | – |
| CCCSc1nc(N[C@@H]2C[C@H]2c2ccc(F)c(F)c2)c2nnn([C@@H]3C[C@H](OCCO)[C@@H](O)[C@H]3O)c2n1 [TICAGRELOR] | 14 nM | 1830 nM | – |
